Experimental data published in PMC4085604 (Scientific Reports, 2014).

B1: His6-trigger factor: trigger factor (N-terminal His-tag) (protein, UniProt P0A850 1-432, looked up)
Trigger factor: MQVSVETTQGLGRRVTITIAADSIETAVKSELVNVAKKVRIDGFRKGKVPMNIVAQRYGASVRQDVLGDLMSRNFIDAIIKEKINPAGAPTYVPGEYKLGEDFTYSVEFEVYPEVELQGLEAIEVEKPIVEVTDADVDGMLDTLRKQQATWKEKDGAVEAEDRVTIDFTGSVDGEEFEGGKASDFVLAMGQGRMIPGFEDGIKGHKAGEEFTIDVTFPEEYHAENLKGKAAKFAINLKKVEERELPELTAEFIKRFGVEDGSVEGLRAEVRKNMERELKSAIRNRVKSQAIEGLVKANDIDVPAALIDSEIDVLRRQAAQRFGGNEKQALELPRELFEEQAKRRVVVGLLLGEVIRTNELKADEERVKGLIEEMASAYEDPKEVIEFYSKNKELMDNMRNVALEEQAVEAVLAKAKVTEKETTFNELMNQQA
modifications: N-terminal His6 tag

Assays:
[1] = test system: BHQ-10-labeled anti-His-tag mAb “8-4-4”; assay: Homogeneous His6 detection assay; assay type: binding, mouse; settings: for detectability within total assay time, in words: total assay time of less than two minutes; for phosphorescence response, in words: increasing protein concentration, TRF after 90 s shaking
Procedure, shortened: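 His6-tagged proteins (C- or N-terminal tag, or chemically His6-labeled BSA) in PBS pH 7.4 with 2 mg/mL BSA, or in E. coli lysate. Premixed with EuLH-HHRHH-NH2 donor peptide solution (40 nmol/L), then BHQ-10-labeled antibody solution (80 nmol/L) added. After 90 s shaking, read TRF at ex 370/em 616 nm. Triplicates. LOD is the lowest concentration whose mean exceeds blank plus 3 SD.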

anti-His-tag mAb “8-4-4” = assay type: binding, mouse; settings: inferred from FRET efficiency curve

Molecule | detectability within total assay time, in words [1] | affinity to the anti-His-tag antibody, in words (anti-His-tag mAb “8-4-4”) | phosphorescence response, in words ([1]; n = 3) | other results
NPP3-His6: recombinant protein with C-terminal His-tag | could be detected highly significantly and semi-quantitatively |  |  | 
HHHHH-NH2 |  | did not influence the FRET efficiency curve substantially, and therefore also not the affinity |  | 
HHEHH-NH2 |  | full loss of affinity to the anti-His-tag antibody |  | 
HHHHHH-NH2 |  | strong and specific interaction between the peptide and the antibody |  | 
Bovine serum albumin [BSA, reference compound] |  |  | no response | 
B1 | could be detected highly significantly and semi-quantitatively |  | increasing phosphorescence intensities with increasing protein concentration | detection limit ([1]; mass concentration, sample 50 μL + donor peptide EuLH-HHRHH-NH2 (10 μL, 40 nmol/L) + BHQ-10-mAb (40 μL, 80 nmol/L), PBS pH 7.4 with 2 mg/mL BSA, 90 s, n = 3, background plus 3x SD): 39 mg/L
